What was measured:
Type in all cases: functional, cell-based
[1] = tested on: KB; assay: Cytotoxicity against human KB cells after 3 days by MTT assay; details: 72 h
Procedure, shortened: (§1)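 Exponential-phase cells seeded at 5 × 10⁴–1 × 10⁵ cells/mL in fresh medium, grown overnight, then treated with compounds dissolved in DMSO at selected concentrations for 3 days. MTT in PBS (10 mg/mL stock) added for 3 h. Formazan dissolved in DMSO and read at 540 nm, with PBS lacking MTT as blank. Inhibition rate taken from averaged OD; IC50 = concentration giving 50% growth inhibition. Coefficients of variation <10%.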

[2] = Cytotoxicity against human CNE2 cells after 3 days by MTT assay; details: CNE-2, 72 h; procedure, shortened: as §1
[3] = tested on: MGC-803; assay: Cytotoxicity against human MGC803 cells after 3 days by MTT assay; details: MGC-803, 72 h; procedure, shortened: as §1

| Structure (SMILES) | IC50 [1] [nM] | IC50 [2] [nM] | IC50 [3] [nM] |
| --- | --- | --- | --- |
| C=C1c2c(C)nc(OC)c(C#N)c2N=CN1CCCCCC | > 50000 |  |  |
| C=C1c2c(C)nc(OC)c(C#N)c2N=CN1Cc1ccco1 | > 50000 |  |  |
| C=C1c2c(C)nc(OC)c(C#N)c2N=CN1Cc1ccccc1 | > 50000 |  |  |
| C=C1c2c(C)nc(OC)c(C#N)c2N=CN1Cc1ccc(Cl)cc1 | 20000 |  |  |
| C=C1c2c(C)nc(OC)c(C#N)c2N=CN1Cc1cccc(C)c1 | 37000 |  |  |
| C=C1c2c(C)nc(OC)c(C#N)c2N=CN1Cc1ccc(C)cc1 | 480 | 150 | 590 |
| C=C1c2c(C)nc(OC)c(C#N)c2N=CN1Cc1ccc(OC)cc1 | 670 | 180 | 670 |
| C=C1c2c(C)nc(OC)c(C#N)c2N=CN1CCc1ccc(Cl)cc1 | > 50000 |  |  |
| COc1nc(C)c2c(C)ncnc2c1C#N | > 50000 |  |  |
| C=C1c2c(C)nc(OC)c(C#N)c2N=CN1CC | > 50000 |  |  |
| C=C1c2c(C)nc(OC)c(C#N)c2N=CN1CCC | > 50000 |  |  |

From ChEMBL document CHEMBL1833817, “Synthesis and cytotoxicity of 8-cyano-3-substitutedalkyl-5-methyl-4-methylene-7-methoxy-3,4-dihydropyrido[4,3-d]pyrimidines” (Bioorg Med Chem Lett, 2011)
